Laboratory results reported in ChEMBL document CHEMBL1158361, “Discovering novel quercetin-3-O-amino acid-esters as a new class of Src tyrosine kinase inhibitors” (Eur J Med Chem, 2009).

Assays:
[1] = target: Epidermal growth factor receptor (Homo sapiens) (UniProt P00533); experiment: Inhibition of EGFR at 10 uM
Method in brief: (§1)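 Wells were precoated with 20 μg/mL poly(Glu,Tyr)4:1 substrate, then given an 8 μM ATP solution (added concentration) and compound. Purified EGFR or Src in kinase buffer ran for 60 min at 37 °C, in triplicate, with 0.1% DMSO as negative control. Phosphotyrosine was detected with PY99, HRP anti-mouse IgG and o-phenylenediamine/H2O2 at A490. Inhibition % = [1 − A490/A490 control] × 100, and IC50 was taken from inhibition curves.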

[2] = target: T1, Proto-oncogene tyrosine-protein kinase Src (Homo sapiens, UniProt P12931); experiment: Inhibition of Src; method in brief: as §1
[3] = target: T1, Proto-oncogene tyrosine-protein kinase Src; experiment: Inhibition of Src at 10 uM; method in brief: as §1

T1 sequence (P12931 2-536 limits assumed): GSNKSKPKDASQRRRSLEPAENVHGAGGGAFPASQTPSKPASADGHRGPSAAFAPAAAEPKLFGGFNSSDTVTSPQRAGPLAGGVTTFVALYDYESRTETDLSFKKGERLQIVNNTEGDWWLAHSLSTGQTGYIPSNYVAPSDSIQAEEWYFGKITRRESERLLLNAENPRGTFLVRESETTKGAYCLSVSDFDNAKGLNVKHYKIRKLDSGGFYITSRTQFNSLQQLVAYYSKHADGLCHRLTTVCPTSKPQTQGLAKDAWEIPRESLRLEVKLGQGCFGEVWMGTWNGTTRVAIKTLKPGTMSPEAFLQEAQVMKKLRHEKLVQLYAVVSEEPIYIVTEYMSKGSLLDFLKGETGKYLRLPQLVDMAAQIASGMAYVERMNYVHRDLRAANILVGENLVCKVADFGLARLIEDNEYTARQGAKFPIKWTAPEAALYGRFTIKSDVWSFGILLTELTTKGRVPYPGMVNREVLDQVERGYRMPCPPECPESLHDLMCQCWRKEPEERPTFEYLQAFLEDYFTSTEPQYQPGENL
Chain of Epidermal growth factor receptor (Homo sapiens) (P00533 whole entry): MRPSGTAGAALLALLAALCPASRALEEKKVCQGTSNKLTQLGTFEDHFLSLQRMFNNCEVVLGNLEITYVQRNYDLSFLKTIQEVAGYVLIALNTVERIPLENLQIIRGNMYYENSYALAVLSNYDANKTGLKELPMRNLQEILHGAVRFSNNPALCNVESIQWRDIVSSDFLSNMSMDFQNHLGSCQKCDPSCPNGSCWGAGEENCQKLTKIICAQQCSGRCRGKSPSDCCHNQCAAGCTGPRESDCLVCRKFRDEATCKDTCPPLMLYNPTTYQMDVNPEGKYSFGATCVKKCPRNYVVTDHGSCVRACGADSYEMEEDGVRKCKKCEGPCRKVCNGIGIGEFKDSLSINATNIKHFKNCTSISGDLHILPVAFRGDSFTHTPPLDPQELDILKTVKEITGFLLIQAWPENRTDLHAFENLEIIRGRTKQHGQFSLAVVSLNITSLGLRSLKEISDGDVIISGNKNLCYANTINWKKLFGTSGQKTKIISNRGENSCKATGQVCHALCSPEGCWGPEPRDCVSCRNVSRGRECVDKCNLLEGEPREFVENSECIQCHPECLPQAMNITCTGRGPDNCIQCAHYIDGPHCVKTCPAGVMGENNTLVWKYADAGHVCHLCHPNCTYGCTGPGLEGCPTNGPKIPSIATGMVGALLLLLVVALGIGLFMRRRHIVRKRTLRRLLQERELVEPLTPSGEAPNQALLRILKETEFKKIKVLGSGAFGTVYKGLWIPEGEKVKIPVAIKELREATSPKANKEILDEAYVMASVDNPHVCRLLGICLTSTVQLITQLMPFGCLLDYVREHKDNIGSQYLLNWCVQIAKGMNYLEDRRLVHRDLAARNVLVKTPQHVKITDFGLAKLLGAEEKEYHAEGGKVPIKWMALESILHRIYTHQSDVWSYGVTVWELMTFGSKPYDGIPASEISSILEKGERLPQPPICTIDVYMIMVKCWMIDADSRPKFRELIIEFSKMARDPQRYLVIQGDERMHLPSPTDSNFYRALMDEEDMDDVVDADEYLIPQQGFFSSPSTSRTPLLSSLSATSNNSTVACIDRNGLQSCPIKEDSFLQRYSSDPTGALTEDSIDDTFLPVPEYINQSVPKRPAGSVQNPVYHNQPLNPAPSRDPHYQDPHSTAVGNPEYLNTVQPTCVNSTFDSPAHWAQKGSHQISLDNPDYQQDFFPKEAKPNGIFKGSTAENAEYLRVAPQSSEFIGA

Row | Compound | inhibition [1] [%] | IC50 [2] [µM] | inhibition [3] [%]
1 | C[C@H](NC(=O)OC(C)(C)C)C(=O)Oc1c(-c2ccc(O)c(O)c2)oc2cc(O)cc(O)c2c1=O | 35.9 | 6.5 | 51.4
2 | CC(=O)N[C@@H](CC(C)C)C(=O)Oc1c(-c2ccc(O)c(O)c2)oc2cc(O)cc(O)c2c1=O | 25.9 | – | 39
3 | CC(C)C[C@@H](NC(=O)OC(C)(C)C)C(=O)Oc1c(-c2ccc(O)c(O)c2)oc2cc(O)cc(O)c2c1=O | 29.2 | – | 44.5
4 | C[C@H](O)[C@@H](NC(=O)OC(C)(C)C)C(=O)Oc1c(-c2ccc(O)c(O)c2)oc2cc(O)cc(O)c2c1=O | 34.6 | 4.9 | 71
5 | COc1cc2ncnc(Nc3ccc(OCc4ccccc4)cc3)c2cc1OC | 97.2 | – | –
6 | CC(C)(C)OC(=O)N[C@@H](Cc1c[nH]c2ccccc12)C(=O)Oc1c(-c2ccc(O)c(O)c2)oc2cc(O)cc(O)c2c1=O | 15.6 | – | 44.4
7 | CC(C)(C)n1nc(-c2ccc(Cl)cc2)c2c(N)ncnc21 | – | – | 99
8 | C[C@@H](O)[C@H](NC(=O)OC(C)(C)C)C(=O)Oc1c(-c2ccc(O)c(O)c2)oc2cc(O)cc(O)c2c1=O | 36.8 | 3.5 | 76.1
9 | CC(=O)N1CCC[C@H]1C(=O)Oc1c(-c2ccc(O)c(O)c2)oc2cc(O)cc(O)c2c1=O | 21 | – | 24.3
10 | O=c1c(O)c(-c2ccc(O)c(O)c2)oc2cc(O)cc(O)c12 [QUERCETIN] | – | 15 | –
11 | CC(C)[C@@H](NC(=O)OC(C)(C)C)C(=O)Oc1c(-c2ccc(O)c(O)c2)oc2cc(O)cc(O)c2c1=O | 22.3 | – | 40.7
12 | CC(C)[C@H](NC(=O)OC(C)(C)C)C(=O)Oc1c(-c2ccc(O)c(O)c2)oc2cc(O)cc(O)c2c1=O | 21 | 7.4 | 52.5
13 | CC(C)C[C@H](NC(=O)OC(C)(C)C)C(=O)Oc1c(-c2ccc(O)c(O)c2)oc2cc(O)cc(O)c2c1=O | 30.4 | 4.2 | 55.4
14 | CC(=O)N[C@@H](Cc1ccccc1)C(=O)Oc1c(-c2ccc(O)c(O)c2)oc2cc(O)cc(O)c2c1=O | 20.9 | 5.9 | 60.5
15 | CC(C)(C)OC(=O)N[C@@H](CC(N)=O)C(=O)Oc1c(-c2ccc(O)c(O)c2)oc2cc(O)cc(O)c2c1=O | 23.8 | 9.9 | 50.8
16 | CC(C)(C)OC(=O)N1CCC[C@H]1C(=O)Oc1c(-c2ccc(O)c(O)c2)oc2cc(O)cc(O)c2c1=O | 19.3 | – | 27.7
17 | CC(C)(C)OC(=O)NCC(=O)Oc1c(-c2ccc(O)c(O)c2)oc2cc(O)cc(O)c2c1=O | 43.2 | 3.3 | 76.2
18 | CC(C)(C)OC(=O)N[C@@H](Cc1ccccc1)C(=O)Oc1c(-c2ccc(O)c(O)c2)oc2cc(O)cc(O)c2c1=O | 35.9 | – | 40.9
